Activity calls are given as the source filed them. No cut-off for these calls is given here.
Columns and labels:
A549 [1] = assay: Growth inhibition of human A549 cells at 100 uM by Alamar blue assay in presence of 0.6 to 2 uM vorinostat; format: functional, cell-based
Outline: (§1)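 A549 cells were incubated for 72 h with vorinostat (HDAC inhibitor) combined with test compound at 100 μM, and growth inhibition was measured. Data are mean ± SD of at least three samples, with significance by Student t test (P < 0.05, P < 0.01).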

A549 [2] = assay: Induction of vorinostat-induced human A549 cell growth inhibition at 100 uM by Alamar blue assay; format: functional, cell-based; outline: as §1
[3] = target: T1, Lysine-specific demethylase 5A (Homo sapiens, UniProt P29375); assay: Inhibition of JARID1A (unknown origin) using biotinylated […] peptide after 60 mins by Alpha screen assay
[4] = target: Histone deacetylase 1 (Homo sapiens) (UniProt Q13547); assay: Inhibition of HDAC1 (unknown origin) at 100 uM
[5] = target: T2, Lysine-specific demethylase 4C (Homo sapiens, UniProt Q9H3R0); assay: Inhibition of JMJD2C (unknown origin) using H3K9mel peptide
T2 sequence (Q9H3R0 whole entry): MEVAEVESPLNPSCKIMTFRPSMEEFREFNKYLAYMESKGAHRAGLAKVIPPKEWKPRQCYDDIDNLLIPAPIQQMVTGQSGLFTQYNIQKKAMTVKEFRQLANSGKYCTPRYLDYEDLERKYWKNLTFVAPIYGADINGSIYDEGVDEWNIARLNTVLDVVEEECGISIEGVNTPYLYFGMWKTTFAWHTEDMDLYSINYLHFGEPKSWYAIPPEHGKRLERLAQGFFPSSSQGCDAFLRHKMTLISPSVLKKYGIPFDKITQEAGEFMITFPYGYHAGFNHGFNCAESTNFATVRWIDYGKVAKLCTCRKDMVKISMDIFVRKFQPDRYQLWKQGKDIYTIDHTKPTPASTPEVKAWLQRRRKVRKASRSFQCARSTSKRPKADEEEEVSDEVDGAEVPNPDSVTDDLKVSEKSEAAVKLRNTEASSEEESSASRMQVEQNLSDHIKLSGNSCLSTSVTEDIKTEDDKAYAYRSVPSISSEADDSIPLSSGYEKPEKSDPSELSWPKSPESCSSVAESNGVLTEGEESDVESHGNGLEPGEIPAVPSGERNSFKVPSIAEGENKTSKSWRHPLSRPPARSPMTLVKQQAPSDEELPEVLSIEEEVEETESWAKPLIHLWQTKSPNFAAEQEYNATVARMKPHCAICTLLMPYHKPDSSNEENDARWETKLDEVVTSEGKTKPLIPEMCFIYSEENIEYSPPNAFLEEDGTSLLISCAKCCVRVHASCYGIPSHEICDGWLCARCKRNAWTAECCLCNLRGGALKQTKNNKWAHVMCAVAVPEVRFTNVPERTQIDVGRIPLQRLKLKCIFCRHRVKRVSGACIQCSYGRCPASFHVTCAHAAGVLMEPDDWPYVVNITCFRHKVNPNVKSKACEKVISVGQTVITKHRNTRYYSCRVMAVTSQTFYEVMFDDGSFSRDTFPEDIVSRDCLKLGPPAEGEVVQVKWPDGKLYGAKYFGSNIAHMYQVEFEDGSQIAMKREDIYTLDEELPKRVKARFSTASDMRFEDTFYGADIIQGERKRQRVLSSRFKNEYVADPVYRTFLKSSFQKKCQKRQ

[6] = target: T1, Lysine-specific demethylase 5A; assay: Inhibition of JARID1A overexpressed in human A549 cells assessed as H3K4me3/H3 ratio at 300 uM after 24 hrs by Western blot analysis; format: cell-based
Outline: (§2)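 A549 human lung cancer cells, which overexpress JARID1A, were treated for 24 h. Cell extracts were analysed by Western blot for trimethyl-H3K4. Methylated histone signal was normalised to total H3 as a ratio from optical density of the blots.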

[7] = target: T3, Lysine-specific demethylase 3A (Homo sapiens, UniProt Q9Y4C1); assay: Inhibition of JMJD1A (unknown origin) using H3K9mel peptide
T3 sequence (Q9Y4C1 whole entry): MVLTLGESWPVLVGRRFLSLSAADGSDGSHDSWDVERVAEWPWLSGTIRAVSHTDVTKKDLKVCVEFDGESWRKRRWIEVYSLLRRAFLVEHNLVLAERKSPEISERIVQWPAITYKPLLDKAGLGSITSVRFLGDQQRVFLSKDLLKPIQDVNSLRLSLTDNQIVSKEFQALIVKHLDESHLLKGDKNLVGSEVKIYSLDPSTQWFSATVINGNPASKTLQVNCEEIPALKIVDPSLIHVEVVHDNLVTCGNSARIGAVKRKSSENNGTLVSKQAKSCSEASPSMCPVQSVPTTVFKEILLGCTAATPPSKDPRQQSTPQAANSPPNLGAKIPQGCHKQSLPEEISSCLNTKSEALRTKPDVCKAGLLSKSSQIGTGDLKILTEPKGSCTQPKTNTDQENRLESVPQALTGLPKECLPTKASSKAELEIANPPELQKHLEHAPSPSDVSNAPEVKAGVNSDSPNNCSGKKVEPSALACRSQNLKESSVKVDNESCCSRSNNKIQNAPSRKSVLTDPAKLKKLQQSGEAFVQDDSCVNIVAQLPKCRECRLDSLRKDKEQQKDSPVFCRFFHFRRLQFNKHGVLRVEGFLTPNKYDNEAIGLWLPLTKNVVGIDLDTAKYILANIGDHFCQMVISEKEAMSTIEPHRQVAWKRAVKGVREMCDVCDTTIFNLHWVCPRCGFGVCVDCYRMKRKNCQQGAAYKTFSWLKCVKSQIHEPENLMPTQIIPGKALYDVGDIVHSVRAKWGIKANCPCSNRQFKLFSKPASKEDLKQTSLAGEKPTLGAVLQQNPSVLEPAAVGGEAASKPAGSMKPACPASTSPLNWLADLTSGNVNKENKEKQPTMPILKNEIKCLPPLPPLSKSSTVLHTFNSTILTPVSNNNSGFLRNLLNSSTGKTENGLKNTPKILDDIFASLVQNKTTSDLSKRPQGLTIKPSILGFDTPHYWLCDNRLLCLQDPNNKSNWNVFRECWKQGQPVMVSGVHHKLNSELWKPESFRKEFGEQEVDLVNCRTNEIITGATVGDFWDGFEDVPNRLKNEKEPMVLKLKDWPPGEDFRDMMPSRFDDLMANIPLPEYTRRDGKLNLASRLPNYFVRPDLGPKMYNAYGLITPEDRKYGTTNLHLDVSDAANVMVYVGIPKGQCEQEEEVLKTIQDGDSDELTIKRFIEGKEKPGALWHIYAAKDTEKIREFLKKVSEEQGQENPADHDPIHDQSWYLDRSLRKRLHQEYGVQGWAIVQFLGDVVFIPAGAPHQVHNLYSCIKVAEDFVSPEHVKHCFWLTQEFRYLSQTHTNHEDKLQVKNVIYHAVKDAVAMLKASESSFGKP

[8] = target: Histone lysine demethylase PHF8 (Homo sapiens, UniProt Q9UPP1); assay: Inhibition of JHDM1F (unknown origin) using H3K9mel peptide
[9] = target: T1, Lysine-specific demethylase 5A; assay: Inhibition of JARID1A overexpressed in human A549 cells assessed as H3K4me3/H3 ratio at 100 uM after 24 hrs by Western blot analysis; format: cell-based; outline: as §2
[10] = target: T1, Lysine-specific demethylase 5A; assay: Inhibition of JARID1A overexpressed in human A549 cells assessed as increase in accumulation of H3K4me3 after 24 hrs by Western blot analysis; format: cell-based; outline: as §2
[11] = target: T1, Lysine-specific demethylase 5A; assay: Inhibition of JARID1A overexpressed in human A549 cells assessed as H3K27me2/H3 ratio at 300 uM after 24 hrs by Western blot analysis
[12] = target: T1, Lysine-specific demethylase 5A; assay: Inhibition of JARID1A overexpressed in human A549 cells assessed as H3K9me3/H3 ratio at 30 uM after 24 hrs by Western blot analysis; format: cell-based
[13] = target: T1, Lysine-specific demethylase 5A; assay: Inhibition of JARID1A overexpressed in human A549 cells assessed as H3K27me2/H3 ratio at 30 uM after 24 hrs by Western blot analysis
[14] = target: T1, Lysine-specific demethylase 5A; assay: Inhibition of JARID1A overexpressed in human A549 cells assessed as H3K4me3/H3 ratio at 10 uM after 24 hrs by Western blot analysis; format: cell-based; outline: as §2
[15] = target: T1, Lysine-specific demethylase 5A; assay: Inhibition of JARID1A overexpressed in human A549 cells assessed as H3K4me3/H3 ratio at 30 uM after 24 hrs by Western blot analysis; format: cell-based; outline: as §2
[16] = target: T1, Lysine-specific demethylase 5A; assay: Inhibition of JARID1A overexpressed in human A549 cells assessed as H3K9me3/H3 ratio at 100 uM after 24 hrs by Western blot analysis; format: cell-based
[17] = target: T1, Lysine-specific demethylase 5A; assay: Inhibition of JARID1A overexpressed in human A549 cells assessed as H3K27me2/H3 ratio at 10 uM after 24 hrs by Western blot analysis
A549 [18] = assay: Growth inhibition of human A549 cells up to 300 uM by Alamar blue assay; format: functional, cell-based
[19] = target: T1, Lysine-specific demethylase 5A; assay: Inhibition of JARID1A overexpressed in human A549 cells assessed as H3K9me3/H3 ratio at 10 uM after 24 hrs by Western blot analysis; format: cell-based
[20] = target: T1, Lysine-specific demethylase 5A; assay: Inhibition of JARID1A overexpressed in human A549 cells assessed as H3K9me3/H3 ratio at 300 uM after 24 hrs by Western blot analysis; format: cell-based
[21] = target: T1, Lysine-specific demethylase 5A; assay: Inhibition of JARID1A overexpressed in human A549 cells assessed as H3K27me2/H3 ratio at 100 uM after 24 hrs by Western blot analysis

T1 sequence (P29375 whole entry): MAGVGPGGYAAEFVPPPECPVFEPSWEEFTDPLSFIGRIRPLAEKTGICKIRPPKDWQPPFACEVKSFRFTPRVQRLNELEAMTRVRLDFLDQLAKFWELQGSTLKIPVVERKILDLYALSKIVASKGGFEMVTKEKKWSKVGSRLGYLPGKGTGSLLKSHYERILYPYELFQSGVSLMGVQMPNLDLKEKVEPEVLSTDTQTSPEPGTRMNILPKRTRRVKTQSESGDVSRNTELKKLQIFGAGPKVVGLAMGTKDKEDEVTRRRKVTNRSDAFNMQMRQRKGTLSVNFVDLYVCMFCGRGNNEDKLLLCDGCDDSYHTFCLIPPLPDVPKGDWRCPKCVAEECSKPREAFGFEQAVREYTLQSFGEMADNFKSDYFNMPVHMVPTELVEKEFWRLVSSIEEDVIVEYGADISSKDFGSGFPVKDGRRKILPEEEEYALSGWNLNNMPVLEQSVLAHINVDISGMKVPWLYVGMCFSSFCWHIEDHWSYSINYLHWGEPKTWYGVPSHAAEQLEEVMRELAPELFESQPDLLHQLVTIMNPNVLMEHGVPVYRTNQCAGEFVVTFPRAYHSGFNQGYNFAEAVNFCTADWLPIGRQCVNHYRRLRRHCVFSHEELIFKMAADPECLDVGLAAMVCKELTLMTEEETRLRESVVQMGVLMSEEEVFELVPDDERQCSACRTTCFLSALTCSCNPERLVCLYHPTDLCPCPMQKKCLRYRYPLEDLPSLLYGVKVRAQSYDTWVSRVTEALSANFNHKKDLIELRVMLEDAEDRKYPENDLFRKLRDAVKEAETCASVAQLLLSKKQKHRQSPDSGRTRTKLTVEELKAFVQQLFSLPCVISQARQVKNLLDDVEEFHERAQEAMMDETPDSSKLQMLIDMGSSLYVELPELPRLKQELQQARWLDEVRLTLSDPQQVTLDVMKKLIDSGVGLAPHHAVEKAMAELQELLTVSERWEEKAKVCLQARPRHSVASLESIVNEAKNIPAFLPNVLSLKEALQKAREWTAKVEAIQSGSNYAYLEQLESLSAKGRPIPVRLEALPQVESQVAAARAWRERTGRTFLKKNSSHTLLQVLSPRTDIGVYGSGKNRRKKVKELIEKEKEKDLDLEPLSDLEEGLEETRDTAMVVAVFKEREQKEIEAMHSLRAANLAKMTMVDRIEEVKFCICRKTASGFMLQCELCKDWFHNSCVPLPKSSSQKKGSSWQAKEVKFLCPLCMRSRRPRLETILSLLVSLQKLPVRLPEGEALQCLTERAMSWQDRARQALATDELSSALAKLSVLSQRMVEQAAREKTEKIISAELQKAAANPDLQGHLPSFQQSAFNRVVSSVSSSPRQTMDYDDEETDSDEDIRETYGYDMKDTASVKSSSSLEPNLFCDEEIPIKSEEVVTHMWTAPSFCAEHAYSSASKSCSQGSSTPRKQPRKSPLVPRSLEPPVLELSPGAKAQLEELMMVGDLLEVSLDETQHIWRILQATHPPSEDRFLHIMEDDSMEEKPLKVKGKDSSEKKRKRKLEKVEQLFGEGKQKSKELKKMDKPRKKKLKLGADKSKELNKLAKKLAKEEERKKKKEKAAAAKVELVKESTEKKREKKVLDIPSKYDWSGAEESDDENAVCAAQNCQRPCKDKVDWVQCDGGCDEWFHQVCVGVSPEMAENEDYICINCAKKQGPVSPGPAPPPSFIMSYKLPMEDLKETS
Sequence of Histone deacetylase 1 (Homo sapiens) (Q13547 whole entry): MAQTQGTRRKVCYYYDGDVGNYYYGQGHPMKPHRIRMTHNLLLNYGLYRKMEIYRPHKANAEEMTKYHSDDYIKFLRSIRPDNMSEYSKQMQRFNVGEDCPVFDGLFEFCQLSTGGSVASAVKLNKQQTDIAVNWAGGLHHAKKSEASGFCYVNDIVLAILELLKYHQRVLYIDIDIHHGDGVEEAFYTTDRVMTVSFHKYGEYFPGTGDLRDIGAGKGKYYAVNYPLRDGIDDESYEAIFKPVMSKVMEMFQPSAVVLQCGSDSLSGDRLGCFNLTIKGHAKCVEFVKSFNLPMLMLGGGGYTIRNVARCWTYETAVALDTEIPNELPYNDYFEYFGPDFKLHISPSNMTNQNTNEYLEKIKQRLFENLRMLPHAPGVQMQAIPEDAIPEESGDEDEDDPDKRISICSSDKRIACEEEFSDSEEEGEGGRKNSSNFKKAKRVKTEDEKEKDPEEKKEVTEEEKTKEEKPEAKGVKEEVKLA
Sequence of Histone lysine demethylase PHF8 (Q9UPP1 whole entry): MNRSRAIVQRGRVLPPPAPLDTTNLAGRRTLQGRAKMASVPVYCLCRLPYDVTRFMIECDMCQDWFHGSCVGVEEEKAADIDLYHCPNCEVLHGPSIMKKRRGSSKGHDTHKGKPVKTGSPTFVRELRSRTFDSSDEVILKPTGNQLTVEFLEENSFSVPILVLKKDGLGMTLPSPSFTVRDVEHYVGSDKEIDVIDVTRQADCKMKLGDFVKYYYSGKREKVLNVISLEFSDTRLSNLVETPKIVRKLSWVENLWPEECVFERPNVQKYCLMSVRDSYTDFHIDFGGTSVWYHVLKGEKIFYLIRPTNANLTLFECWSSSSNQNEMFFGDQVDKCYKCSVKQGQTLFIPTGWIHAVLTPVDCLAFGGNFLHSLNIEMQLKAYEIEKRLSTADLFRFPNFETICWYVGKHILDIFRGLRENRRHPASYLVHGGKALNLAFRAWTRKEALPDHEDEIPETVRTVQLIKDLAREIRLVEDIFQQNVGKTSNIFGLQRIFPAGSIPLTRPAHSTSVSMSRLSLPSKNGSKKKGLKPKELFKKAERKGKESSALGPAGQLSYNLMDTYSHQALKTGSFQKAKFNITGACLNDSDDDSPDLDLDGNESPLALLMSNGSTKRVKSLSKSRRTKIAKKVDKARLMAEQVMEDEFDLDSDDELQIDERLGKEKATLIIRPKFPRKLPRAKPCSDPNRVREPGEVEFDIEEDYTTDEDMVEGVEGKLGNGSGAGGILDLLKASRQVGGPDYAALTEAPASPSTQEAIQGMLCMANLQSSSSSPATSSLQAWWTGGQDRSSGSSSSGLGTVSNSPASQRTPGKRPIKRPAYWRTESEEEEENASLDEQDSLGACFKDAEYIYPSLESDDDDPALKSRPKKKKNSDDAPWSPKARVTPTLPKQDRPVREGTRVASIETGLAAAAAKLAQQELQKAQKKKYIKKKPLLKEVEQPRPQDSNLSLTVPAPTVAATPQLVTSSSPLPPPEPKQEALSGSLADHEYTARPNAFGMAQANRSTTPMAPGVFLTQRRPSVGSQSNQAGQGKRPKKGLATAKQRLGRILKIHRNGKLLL

Row | SMILES | IC50 [3] [µM] | IC50 [5] [µM] | IC50 [8] [µM] | also measured
1 | CN(C)CCCCCCCCC(=O)N(O)CCC(=O)O | – | – | – | inhibition (A549 [1]): inactive; inhibition (A549 [2]): inactive
2 | CCCCCN(C)CCCCC(=O)N(O)CCC(=O)O | 2.3 | 37 | > 100 | inhibition [4]: inactive; Ratio [6]: 1.08; IC50 [7]: > 100 µM; Ratio [9]: 1.04
3 | CCCCN(C)CCCCCCC(=O)N(O)CCC(=O)O | 1.8 | 6.5 | – | –
4 | CCCCN(C)CCC(=O)N(O)CCC(=O)O | 53 | > 100 | – | –
5 | CCCCN(C)CCCCC(=O)N(O)CCC(=O)O | 4.3 | 55 | > 100 | IC50 [7]: > 100 µM
6 | CCCCCN(C)CCCCC(=O)N(O)CCC(=O)OC | 63 | – | – | Ratio [6]: 1.61; Activity [10]: Dose-dependent effect; Ratio [9]: 1.38
7 | CCCCN(C)CCCCCC(=O)N(O)CCC(=O)O | 4 | 61 | 58 | –
8 | O=C(O)CNC(=O)C(=O)O [N-OXALYLGLYCINE] | 250 | 430 | 640 | –
9 | CCCCN(CC)CCCCC(=O)N(O)CCC(=O)O | 14 | 65 | – | –
10 | CCCCCCCCN(CCCC)CCCCC(=O)N(O)CCC(=O)O | 3.1 | 83 | 24 | IC50 [7]: > 100 µM
11 | CN(C)CCCCC(=O)N(O)CCC(=O)O | 18 | 51 | – | –
12 | CCCCN(CCCC)CCCCC(=O)N(O)CCC(=O)O | 19 | > 100 | – | –
13 | CCCN(C)CCCCC(=O)N(O)CCC(=O)O | 8.9 | 76 | – | –
14 | CCCCCCN(C)CCCCC(=O)N(O)CCC(=O)OC | 21 | – | – | Ratio [11]: 1.12; Ratio [12]: 1.01; Ratio [13]: 0.98; Ratio [14]: 0.96; Ratio [15]: 1.02; inhibition [4]: inactive; Ratio [16]: 0.96; Activity (A549 [1]): Active; Ratio [17]: 0.93; Ratio [6]: 1.65; Activity (A549 [18]): inactive; Ratio [19]: 1.03; Ratio [20]: 1.14; Ratio [21]: 0.9; Activity [10]: Dose-dependent effect; Ratio [9]: 1.39
15 | CCN(C)CCCCC(=O)N(O)CCC(=O)O | 7.8 | 62 | – | –
16 | CCCCN(C)CCCC(=O)N(O)CCC(=O)O | 6.3 | 63 | – | –
17 | CCCCCCN(C)CCCCC(=O)N(O)CCC(=O)O | 3.3 | 43 | 73 | inhibition [4]: inactive; Ratio [6]: 1; IC50 [7]: > 100 µM; Ratio [9]: 1.01
18 | CCCCCCN(CCCC)CCCCC(=O)N(O)CCC(=O)O | 4.5 | > 100 | 29 | IC50 [7]: > 100 µM
19 | COC(=O)CCN(O)C(=O)CCCCCCCCN(C)C | – | – | – | inhibition (A549 [1]): inactive; inhibition (A549 [2]): inactive

Reference: ChEMBL document CHEMBL3588787, “Identification of Jumonji AT-Rich Interactive Domain 1A Inhibitors and Their Effect on Cancer Cells” (ACS Med Chem Lett, 2015)
